Measured values taken from ChEMBL document CHEMBL4184306 (Bioorg Med Chem Lett, 2018).
Converted amounts (≈) assume the structure as drawn.

Key:
[1] = Growth inhibition of human A2780cis cells after 72 hrs by SRB assay; type: functional, cell-based
A2780 (human) = assay: Selectivity index, ratio of IC50 for SV-40 immortalized human ovarian epithelial cells to IC50 for human A2780 cells
[2] = Growth inhibition of SV-40 immortalized human ovarian epithelial cells after 72 hrs by SRB assay
A2780 [3] = assay: Growth inhibition of human A2780 cells after 72 hrs by SRB assay; type: functional, cell-based; conditions: A2780, 72 h
OVCAR-8 = assay: Growth inhibition of human OVCAR8 cells after 72 hrs by SRB assay; type: functional, cell-based; conditions: OVCAR-8, 72 h
[4] = Aqueous solubility of the compound in phosphate buffer at pH 7.4 measured after 24 hrs by HPLC method; type: physicochemical
How it was run: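 Measured in phosphate buffer at pH 7.4 and 37 °C, with the dissolved compound quantified by high-performance liquid chromatography.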

Plasmodium falciparum [5] = assay: Antiplasmodial activity against Plasmodium falciparum Dd2 by SYBR Green I fluorescence assay; type: functional, organism-based
[6] = Growth inhibition of SV-40 immortalized human ovarian epithelial cells after 48 hrs by MTT assay
[7] = Growth inhibition of human A2780cis cells after 72 hrs by MTT assay; type: functional, cell-based
A2780 [8] = assay: Growth inhibition of human A2780 cells after 48 hrs by MTT assay; type: functional, cell-based; conditions: A2780, 48 h
Plasmodium falciparum [9] = assay: Antiplasmodial activity against chloroquine sensitive Plasmodium falciparum FCR-3/Gambia assessed as [3H]hypoxanthine incorporation after 72 hrs; type: functional, organism-based
Plasmodium falciparum [10] = assay: Antiplasmodial activity against chloroquine and artemisinin sensitive Plasmodium falciparum FCR-3/Gambia after 72 hrs; type: functional, organism-based

With `CC1=CC(=O)C=C(C)C1=O` the IC50 [1] was 2.9 µM, the selectivity ratio (A2780 (human)) was 1.7 and the IC50 [2] was 5.3 µM. For the same compound, the IC50 (A2780 [3]) was 3.2 µM, the IC50 (OVCAR-8) was 5.2 µM and the solubility at 24 h [4] was 5040 µg/mL (≈ 37 mM). The IC50 (Plasmodium falciparum [5]) was 10.4 µM.

`CC(C)(C)C1=CC(=O)C=CC1=O` showed an IC50 [1] of 4.9 µM, a selectivity ratio (A2780 (human)) of 1.8 and an IC50 [2] of 10.3 µM. For the same compound, the IC50 (A2780 [3]) was 5.7 µM, the IC50 (OVCAR-8) was 10 µM and the IC50 (Plasmodium falciparum [5]) was 15.6 µM.

In the case of `CC1=CC(=O)C(C(C)(C)C)=CC1=O`, the IC50 [1] is reported as 7.9 µM, the selectivity ratio (A2780 (human)) is reported as 7.5 and the IC50 [2] is reported as 55.8 µM. The IC50 (A2780 [3]) was 7.5 µM, the IC50 (OVCAR-8) was 13.5 µM and the IC50 (Plasmodium falciparum [5]) was 19.7 µM.

Compound `CC1=C(N)C(=O)C(C(C)C)=CC1=O` has an IC50 [1] of 19.3 µM, a selectivity ratio (A2780 (human)) of 7.1 and an IC50 [2] of 139 µM. For the same compound, the IC50 (A2780 [3]) was 19.9 µM, the IC50 (OVCAR-8) was 35.1 µM and the IC50 (Plasmodium falciparum [5]) was 19.3 µM.

Work on `CC(C)(C)C1=CC(=O)C=C(C(C)(C)C)C1=O` yielded an IC50 [1] of 31.1 µM, an IC50 [2] of 51.5 µM and an IC50 (A2780 [3]) of 24.6 µM. It also gave an IC50 (OVCAR-8) of 37.4 µM and an IC50 (Plasmodium falciparum [5]) of 29.5 µM.

`CC(C)(C)C1=CC(=O)C(C(C)(C)C)=CC1=O` gave an IC50 [1] of 42.5 µM, an IC50 [2] of 117 µM and an IC50 (A2780 [3]) of 34 µM. The IC50 (OVCAR-8) was 51.2 µM and the IC50 (Plasmodium falciparum [5]) was 4.2 µM.

For `CC1=CC(=O)C(Nc2ccc(F)cc2)=CC1=O`, the IC50 [1] was 21.8 µM, the selectivity ratio (A2780 (human)) was 1.3 and the IC50 [2] was 20.2 µM. The IC50 (A2780 [3]) was 15 µM, the IC50 (OVCAR-8) was 32 µM and the IC50 (Plasmodium falciparum [5]) was 100 µM.

Compound `CC1=CC(=O)C(N(C)C)=CC1=O` has an IC50 [1] of 4.7 µM, a selectivity ratio (A2780 (human)) of 1.7 and an IC50 [2] of 7.9 µM. For the same compound, the IC50 (A2780 [3]) was 6.2 µM, the IC50 (OVCAR-8) was 5.6 µM and the solubility at 24 h [4] was 8320 µg/mL (≈ 50.4 mM). It also gave an IC50 (Plasmodium falciparum [5]) of 9.9 µM.

For `Cc1cc(O)c(C(C)C)cc1O`, the IC50 [1] was 9.8 µM, the selectivity ratio (A2780 (human)) was 4.5 and the IC50 [2] was 14 µM. It also gave an IC50 (A2780 [3]) of 3.1 µM, an IC50 (OVCAR-8) of 8.9 µM and an IC50 (Plasmodium falciparum [5]) of 15.9 µM.

Compound `Cc1cc(O)cc(C)c1O` has an IC50 [1] of 3.6 µM, a selectivity ratio (A2780 (human)) of 2.1 and an IC50 [2] of 7.8 µM. The IC50 (A2780 [3]) was 3.6 µM, the IC50 (OVCAR-8) was 8.3 µM and the IC50 (Plasmodium falciparum [5]) was 15.4 µM.

In the case of `CC(C)(C)CC(C)(C)C1=CC(=O)C(C(C)(C)CC(C)(C)C)=CC1=O`, the IC50 [1] is reported as 51.8 µM, the selectivity ratio (A2780 (human)) is reported as > 4.6 and the IC50 [2] is reported as > 200 µM. It also gave an IC50 (A2780 [3]) of 44.2 µM, an IC50 (OVCAR-8) of 56.5 µM and an IC50 (Plasmodium falciparum [5]) of 116 µM.

In the case of `CNC1=C(C)C(=O)C=C(C(C)C)C1=O`, the IC50 [1] is reported as 7.3 µM, the selectivity ratio (A2780 (human)) is reported as 5 and the IC50 [2] is reported as 36.8 µM. It also gave an IC50 (A2780 [3]) of 14 µM, an IC50 (OVCAR-8) of 12.9 µM and an IC50 (Plasmodium falciparum [5]) of 52.7 µM.

Compound `Cc1c(O)c(Br)c(C(C)C)c(O)c1Br` has an IC50 [1] of 4.8 µM, a selectivity ratio (A2780 (human)) of 3.2 and an IC50 [2] of 11 µM. For the same compound, the IC50 (A2780 [3]) was 3.4 µM, the IC50 (OVCAR-8) was 11.6 µM and the IC50 (Plasmodium falciparum [5]) was 25.6 µM.

For `CCC(C)(C)C1=CC(=O)C(C(C)(C)CC)=CC1=O`, the IC50 [1] was 48.8 µM, the selectivity ratio (A2780 (human)) was > 5 and the IC50 [2] was > 200 µM. For the same compound, the IC50 (A2780 [3]) was 36.1 µM, the IC50 (OVCAR-8) was 54.2 µM and the IC50 (Plasmodium falciparum [5]) was 78.8 µM.

For `CC1=C(Cl)C(=O)C(C(C)(C)C)=C(Cl)C1=O`, the IC50 [1] was 4.2 µM, the selectivity ratio (A2780 (human)) was < 1 and the IC50 [2] was 3.1 µM. It also gave an IC50 (A2780 [3]) of 4.5 µM, an IC50 (OVCAR-8) of 6 µM and an IC50 (Plasmodium falciparum [5]) of 16.2 µM.

With `Cc1cc(O)c(C(C)(C)C)cc1O` the IC50 [1] was 11.5 µM, the selectivity ratio (A2780 (human)) was 13.4 and the IC50 [2] was 85.6 µM. The IC50 (A2780 [3]) was 6.4 µM, the IC50 (OVCAR-8) was 12.2 µM and the IC50 (Plasmodium falciparum [5]) was 17.9 µM.

Compound `CCNC1=C(C)C(=O)C=C(C(C)C)C1=O` has an IC50 [1] of 9.6 µM, a selectivity ratio (A2780 (human)) of 3.1 and an IC50 [2] of 30.3 µM. It also gave an IC50 (A2780 [3]) of 12.6 µM, an IC50 (OVCAR-8) of 16 µM and an IC50 (Plasmodium falciparum [5]) of 11.1 µM.

Work on `CC1=C(N(C)C)C(=O)C=CC1=O` yielded an IC50 [1] of 20.5 µM, a selectivity ratio (A2780 (human)) of 1.3 and an IC50 [2] of 28.2 µM. It also gave an IC50 (A2780 [3]) of 16.7 µM, an IC50 (OVCAR-8) of 35.6 µM and an IC50 (Plasmodium falciparum [5]) of 191 µM.

With `CC1=CC(=O)C=CC1=O` [Cresoquinone] the IC50 [1] was 11.8 µM, the selectivity ratio (A2780 (human)) was < 1 and the IC50 [2] was 6 µM. The IC50 (A2780 [3]) was 12.1 µM and the IC50 (OVCAR-8) was 13.4 µM.

`CC1=C(Br)C(=O)C(C(C)C)=C(Br)C1=O` [Dibromothymoquinone] showed an IC50 [1] of 5.3 µM, a selectivity ratio (A2780 (human)) of 1.5 and an IC50 [2] of 7.3 µM. It also gave an IC50 (A2780 [3]) of 4.9 µM, an IC50 (OVCAR-8) of 3.6 µM and an IC50 (Plasmodium falciparum [5]) of 30 µM.

Compound `Cc1cc(O)ccc1O` [METHYLHYDROQUINONE] has an IC50 [1] of 4.7 µM, an IC50 [2] of 6.3 µM and an IC50 (A2780 [3]) of 5.7 µM. It also gave an IC50 (OVCAR-8) of 6.2 µM and an IC50 (Plasmodium falciparum [5]) of 134 µM.

`CC(=O)O[C@H]1C(=O)[C@@]2(C)[C@H]([C@H](OC(=O)c3ccccc3)[C@]3(O)C[C@H](OC(=O)[C@H](O)[C@@H](NC(=O)c4ccccc4)c4ccccc4)C(C)=C1C3(C)C)[C@]1(OC(C)=O)CO[C@@H]1C[C@@H]2O` [PACLITAXEL] showed an IC50 [6] of 0.03 µM, an IC50 (A2780 [3]) of 0.009 µM and an IC50 (OVCAR-8) of 0.01 µM. It also gave an IC50 [7] of 0.003 to 0.004 µM, an IC50 (A2780 [8]) of 0.05 µM and an IC50 (Plasmodium falciparum [9]) of 0.003 to 0.006 µM.

With `CC1=CC(=O)C(C(C)C)=CC1=O` [THYMOQUINONE] the IC50 [1] was 7.8 µM, the IC50 [2] was 17.8 µM and the IC50 (A2780 [3]) was 7.9 µM. For the same compound, the IC50 (OVCAR-8) was 11.6 µM, the solubility at 24 h [4] was 468 µg/mL (≈ 2.85 mM) and the IC50 (Plasmodium falciparum [10]) was 1.2 µM. The IC50 (Plasmodium falciparum [5]) was 25 µM.
